# Active and inactive are the calls of the source. No cut-off for these calls is given here.
# What was measured:
# [1] = Intrinsic clearance in human liver microsomes at 0.5 uM in presence of NADPH incubated upto 30 mins by UPLC-MS/MS analysis; assay type: ADME, Microsome; conditions: 0.5 h
# How it was run: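 Compound at 0.5 μM incubated with female CD1 mouse, male Sprague-Dawley rat or pooled human liver microsomes (0.5 mg/mL, 50 mM potassium phosphate, pH 7.4). Reaction started with excess NADPH. Samples taken at 0-30 min, quenched in acetonitrile, analysed by UPLC-MS/MS. Verapamil used as control, single time course.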
# [2] = test system: Plasmodium falciparum; test: Antiplasmodial activity against drug resistant Plasmodium falciparum K1 by [3H]hypoxanthine incorporation assay; assay type: functional, organism-based
# How it was run: (§1)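 Strains (K1, W2, 7G8, TM90C2A, D6, V1/S resistant; NF54 sensitive) cultured by the Trager and Jensen method; EC50 determined in vitro from [3H]hypoxanthine incorporation.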
# [3] = test system: Plasmodium berghei; test: Antiplasmodial activity against Plasmodium berghei ANKA infected in NMRI mouse assessed as survival days at 3 mg/kg, po QD for 4 days; assay type: functional; conditions: time 4 day
# [4] = test system: Plasmodium berghei; test: Antiplasmodial activity against Plasmodium berghei ANKA infected in NMRI mouse assessed as survival days at 30 mg/kg, po QD for 4 days; assay type: functional; conditions: time 4 day
# [5] = Half-life in Sprague-Dawley rat at 1 mg/kg, iv administered as bolus dose by UPLC-MS/MS analysis; assay type: ADME, organism-based; conditions: in vivo, 1 mg/kg
# How it was run: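 Male Sprague Dawley rats (n=3/route) received an iv bolus solution at 1 mg free base/kg (5 mL/kg; 5% DMSO in saline). Blood sampled from 5 min to 30 or 48 h post-dose, mixed with two volumes water, frozen, then analysed by UPLC-MS/MS. Parameters derived from the blood concentration-time curve.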
# [6] = test system: Plasmodium berghei; test: Antiplasmodial activity against Plasmodium berghei ANKA infected in NMRI mouse assessed as survival days at 1 mg/kg, po QD for 4 days; assay type: functional; conditions: time 4 day
# [7] = test system: Plasmodium berghei; test: Antiplasmodial activity against Plasmodium berghei infected in NMRI mouse assessed as reduction in parasitemia at 3 mg/kg, po QD for 4 days; assay type: functional; parameters: scale not given: the % may be the effect or the level left; conditions: time 4 day
# How it was run: (§2)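 Female NMRI mice (n=3 per group, randomized, not blinded) infected with GFP-transfected P. berghei ANKA. Oral dosing once daily for 4 days in 10% DMSO/40% PEG400/50% water or HPMC suspension vehicle. Parasitaemia measured by flow cytometry on blood collected 96 h after infection. Mice watched for toxicity over 4 h post-dose each day.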
# [8] = test system: MRC5; test: Antiproliferative activity against human MRC5 cells assessed as reduction in cell viability after 68 hrs by resazurin dye based fluorescence assay; conditions: MRC5, 68 h
# How it was run: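 MRC-5 fibroblasts plated overnight as monolayers, exposed to compound pre-diluted in MEM for 68 h. Resazurin then added (final 50 μM) for 3 h, fluorescence read at ex 528/em 590 nm. Signal converted to % inhibition against high- and no-inhibition controls. Plates accepted at Z' > 0.5.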
# [9] = Oral bioavailability in Sprague-Dawley rat at 3 mg/kg administered via gavage by UPLC-MS/MS analysis; assay type: ADME, organism-based; conditions: in vivo
# How it was run: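 Oral gavage solution, 3 mg free base/kg (10 mL/kg; 0.5% w/v HPMC, 0.4% v/v Tween 80, 0.5% v/v benzyl alcohol), given to male Sprague Dawley rats (n=3). Blood taken at 5, 15, 30 min and 1, 2, 4, 6, 8, 24, 30 h, mixed with two volumes water, analysed by UPLC-MS/MS.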
# [10] = test system: Plasmodium falciparum; test: Antiplasmodial activity against drug resistant Plasmodium falciparum TM90C2A by [3H]hypoxanthine incorporation assay; assay type: functional, organism-based; how it was run: as §1
# [11] = test system: Plasmodium berghei; test: Antiplasmodial activity against Plasmodium berghei ANKA infected in NMRI mouse assessed as cure rate at 10 mg/kg, po QD for 4 days; assay type: functional, organism-based; conditions: time 4.0 day; how it was run: as §2
# [12] = test system: Plasmodium berghei; test: Antiplasmodial activity against Plasmodium berghei ANKA infected in NMRI mouse assessed as reduction in parasitemia at 30 mg/kg, po QD for 4 days; assay type: functional; parameters: scale not given: the % may be the effect or the level left; conditions: time 4 day; how it was run: as §2
# [13] = Tmax in NMRI mouse at 3 mg/kg, po administered as gavage by UPLC-MS/MS analysis; assay type: ADME, organism-based; conditions: in vivo
# [14] = Half-life in NMRI mouse at 1 mg/kg, iv administered as bolus dose by UPLC-MS/MS analysis; assay type: ADME, organism-based; conditions: in vivo
# [15] = Cmax in Sprague-Dawley rat at 5 mg/kg, po administered via gavage by UPLC-MS/MS analysis; assay type: ADME, organism-based; parameters: route oral, dose 5 mg/kg; conditions: in vivo
# How it was run: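 Male Sprague Dawley rats (n=3) gavaged with a solution at 5 mg free base/kg (10 mL/kg; 0.5% w/v HPMC, 0.4% v/v Tween 80, 0.5% v/v benzyl alcohol). Blood sampled at 5, 15, 30 min and 1, 2, 4, 6, 8, 24, 30, 48 h, diluted with two volumes water, analysed by UPLC-MS/MS.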
# [16] = test system: Plasmodium falciparum; test: Antiplasmodial activity against drug resistant Plasmodium falciparum 7G8 by [3H]hypoxanthine incorporation assay; assay type: functional, organism-based; how it was run: as §1
# [17] = test system: Plasmodium berghei; test: Antiplasmodial activity against Plasmodium berghei ANKA infected in NMRI mouse assessed as cure rate at 30 mg/kg, po QD for 4 days; assay type: functional, organism-based; conditions: time 4.0 day; how it was run: as §2
# [18] = test system: Plasmodium berghei; test: Antiplasmodial activity against Plasmodium berghei ookinete form assessed as growth inhibition incubated for 22 hrs by GFP-based fluorescence microscopic analysis; assay type: functional, organism-based
# [19] = test system: Plasmodium berghei; test: Antiplasmodial activity against Plasmodium berghei ANKA infected in NMRI mouse assessed as reduction in parasitemia at 1 mg/kg, po QD for 4 days; assay type: functional; parameters: scale not given: the % may be the effect or the level left; conditions: time 4 day; how it was run: as §2
smiles,measurement,setting,value
O=C(NCCN1CCCC1)c1cc(-c2ccc(CN3CCOCC3)cc2)nc2ccc(F)cc12 [CABAMIQUINE],CLH,[1],<= 1.1 ml/min/g
same,EC50,[2],0.4 nM
same,Survival,[3],25 days
same,Survival,[4],>30 days
same,t1/2,[5],10 h
same,Survival,[6],14 days
same,Activity,[7],99.9%
same,EC50,[8],24000 nM
same,bioavailability,[9],84%
same,EC50,[10],0.4 nM
same,Activity,[11],Active
same,Activity,[12],99.9%
same,Tmax,[13],1 h
same,t1/2,[14],16 h
same,Cmax,[15],180 ng/mL
same,EC50,[16],0.4 nM
same,Activity,[17],Active
same,EC50,[18],5 nM
same,Activity,[19],99.9%

# Source: ChEMBL document CHEMBL4680079, “Discovery of a Quinoline-4-carboxamide Derivative with a Novel Mechanism of Action, Multistage Antimalarial Activity, and Potent in Vivo Efficacy” (J Med Chem, 2016)
